Tests used:
hCE1 [1] = molecular target: T1, hCE1 (Homo sapiens, UniProt P23141); test: Specific activity of hCE1 towards substrates; format: biochemical
T1 sequence (P23141 18-567): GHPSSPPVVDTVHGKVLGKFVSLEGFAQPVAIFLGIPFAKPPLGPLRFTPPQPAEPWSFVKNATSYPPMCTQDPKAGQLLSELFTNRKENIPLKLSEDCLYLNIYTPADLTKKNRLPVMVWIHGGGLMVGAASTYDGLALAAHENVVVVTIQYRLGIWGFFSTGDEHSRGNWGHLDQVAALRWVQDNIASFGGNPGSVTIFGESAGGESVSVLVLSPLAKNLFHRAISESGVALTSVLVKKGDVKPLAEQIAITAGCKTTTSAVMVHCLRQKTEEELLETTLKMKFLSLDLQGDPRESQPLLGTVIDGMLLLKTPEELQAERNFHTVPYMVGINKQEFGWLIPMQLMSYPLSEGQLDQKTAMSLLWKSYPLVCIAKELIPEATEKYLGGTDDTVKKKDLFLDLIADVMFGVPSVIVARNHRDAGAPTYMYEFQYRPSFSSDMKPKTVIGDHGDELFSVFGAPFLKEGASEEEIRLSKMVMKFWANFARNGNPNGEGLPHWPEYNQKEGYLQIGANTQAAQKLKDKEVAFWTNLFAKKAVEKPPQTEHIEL
Procedure, shortened: (§1)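 Enzymes expressed in baculovirus-infected High Five cells: hCE1 CHAPS-solubilised from the 100,000 g pellet, then DEAE-purified; hCE2/hCE3 crude soluble fraction; FAAH crude insoluble fraction. Substrate added to 50 µM final in 100 mM sodium phosphate pH 8.0, 0.1 mg/mL BSA, 1% DMSO. Fluorescence read every 30 s for ≥10 min at 37°C. Rates corrected for estimated purity: hCE1 25%, hCE2 4%, hCE3 3.5% (3% in footnotes), FAAH 6.9%. Triplicates.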

hCE2 [2] = molecular target: T2, hCE2 (Homo sapiens, UniProt O00748); test: Specific activity of hCE2 towards substrates; format: biochemical
T2 sequence (O00748 27-559): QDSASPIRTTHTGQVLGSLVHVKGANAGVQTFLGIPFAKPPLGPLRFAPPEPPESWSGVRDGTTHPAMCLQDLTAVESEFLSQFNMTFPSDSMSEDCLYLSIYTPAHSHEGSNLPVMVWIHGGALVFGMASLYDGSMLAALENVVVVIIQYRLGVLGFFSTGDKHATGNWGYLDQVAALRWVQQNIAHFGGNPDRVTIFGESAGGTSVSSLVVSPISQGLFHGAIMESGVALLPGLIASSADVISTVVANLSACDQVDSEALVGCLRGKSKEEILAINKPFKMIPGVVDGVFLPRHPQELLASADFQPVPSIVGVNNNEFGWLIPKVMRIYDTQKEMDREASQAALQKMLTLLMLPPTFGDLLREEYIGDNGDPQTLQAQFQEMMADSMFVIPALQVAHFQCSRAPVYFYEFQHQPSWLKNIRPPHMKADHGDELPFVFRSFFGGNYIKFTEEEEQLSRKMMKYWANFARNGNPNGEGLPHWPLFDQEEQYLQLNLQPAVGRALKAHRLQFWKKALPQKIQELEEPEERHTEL
Procedure, shortened: as §1

hCE3 = molecular target: T3, hCE3 (Homo sapiens, UniProt Q6UWW8); test: Specific activity of hCE3 towards substrates; format: biochemical
T3 sequence (Q6UWW8 27-571): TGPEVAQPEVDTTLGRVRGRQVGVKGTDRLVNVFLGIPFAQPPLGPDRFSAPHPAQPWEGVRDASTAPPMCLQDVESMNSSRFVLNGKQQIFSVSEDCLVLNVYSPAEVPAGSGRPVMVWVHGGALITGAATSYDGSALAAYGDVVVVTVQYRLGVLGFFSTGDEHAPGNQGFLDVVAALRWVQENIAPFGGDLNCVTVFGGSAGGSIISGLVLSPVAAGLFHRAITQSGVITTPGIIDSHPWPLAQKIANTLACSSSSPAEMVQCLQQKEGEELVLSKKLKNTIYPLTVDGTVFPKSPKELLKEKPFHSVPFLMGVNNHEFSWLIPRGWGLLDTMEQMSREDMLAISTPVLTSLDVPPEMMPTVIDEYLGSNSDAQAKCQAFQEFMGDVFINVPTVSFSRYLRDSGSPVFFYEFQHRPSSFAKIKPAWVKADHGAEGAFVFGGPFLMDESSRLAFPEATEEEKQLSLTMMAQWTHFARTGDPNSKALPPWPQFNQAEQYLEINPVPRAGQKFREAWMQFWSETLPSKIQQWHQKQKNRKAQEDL
Procedure, shortened: as §1

hCE1 [3] = molecular target: T1, hCE1; test: Kinetic properties; format: biochemical
hCE2 [4] = molecular target: T2, hCE2; test: Kinetic properties; format: biochemical
hCE1 [5] = molecular target: T1, hCE1; test: Limit of detection and quantification for hCE1 using partially purified enzyme; format: biochemical; details: for LOD for hCE1: S/N > 3; for LOD for hCE1 / LOQ for hCE1: [S] = 50 µM; for LOQ for hCE1: S/N > 9
Procedure, shortened: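 Partially purified recombinant hCE1, without any matrix, diluted into wells with substrate at 50 µM. Assay run in 100 mM sodium phosphate, pH 8, 0.1 mg/mL BSA, 1% DMSO, at 37°C. S/N taken as mean signal of enzyme wells over the SD of […], quadruplicates in one experiment. LOD set as the lowest level with S/N > 3; LOQ as S/N > 9.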

[6] = Background hydrolysis of substrates in phosphate buffer; format: physicochemical
Lung S9 = test: Substrate hydrolysis by pooled tissue S9, lung; format: biochemical, human
Procedure, shortened: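 Commercial pooled human tissue S9 fraction added to substrate at 50 µM final in 100 mM sodium phosphate, pH 8.0, 0.1 mg/mL BSA. Fluorescence monitored every 30 s for at least 10 min at 37°C. Specific activity given as the mean of triplicates in one experiment, or mean ± standard deviation of 3 independent experiments run in triplicate.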

[7] = Kinetic mode (30 s intervals for 30 minutes)

With `CCCCC(C)CCC(=O)Nc1ccc(OC)nc1C` (stereo not shown) [4-MOMMP, N-(6-methoxy-2-methylpyridin-3-yl)-4-methyloctanamide] the “Turnover by hCE1, times lower than CMNA” value (hCE1 [1]) was 10 times, the “Preference of hCE1 over the other esterases tested” value (hCE1 [1]; 13 other esterases / serine hydrolases) was ≥ 10 fold and the “Hydrolysis Specific Activity” value (hCE1 [1]; Table 6, hCE1) was 370 ± 27 pmol/min/µg. The “Selectivity of hCE1 turnover compared to hCE2” value (hCE2 [2]) was 40- to 50 fold, the “hCE2 Specific activity” value (hCE2 [2]; Table 3, [S] = 50 µM, 37°C, pH 8, estimated 4% purity) was 13 pmol/min/µg and the “Hydrolysis Specific Activity” value (hCE2 [2]; Table 6, hCE2) was 6.4 ± 0.7 pmol/min/µg. For the same molecule, the “hCE3 Specific activity” value (hCE3; Table 3, [S] = 50 µM, 37°C, pH 8, estimated 3% purity) was <1 pmol/min/µg, the “Hydrolysis Specific Activity” value (hCE3; Table 6, hCE3) was 1.4 ± 0.4 pmol/min/µg and the “Catalytic efficiency of hCE1, fold lower than that of CMNA” value (hCE1 [3]) was “approximately 16 fold”. For the same molecule, the “Vmax with hCE1, fold lower than CMNA” value (hCE1 [3]) was 3 fold, the “Vmax, fold higher with hCE1 than hCE2” value (hCE1 [3]) was 120 fold and the “KM for hCE2, fold lower than that of hCE1” value (hCE2 [4]) was 3 fold. For the same molecule, the “Time over which hCE1 hydrolysis remained linear” value (hCE1 [5]) was “at least 24 hours”, the “LOD for hCE1” value (hCE1 [5]; Endpoint mode 1 hour) was 0.06 ng and the “LOQ for hCE1” value (hCE1 [5]; Endpoint mode 1 hour) was 2.0 ng. The “LOD for hCE1” value (hCE1 [5]; Endpoint mode 4 hours) was 0.03 ng, the “LOQ for hCE1” value (hCE1 [5]; Endpoint mode 4 hours) was 0.12 ng and the “LOD for hCE1” value (hCE1 [5]; Endpoint mode 24 hours) was 0.008 ng. The “LOQ for hCE1” value (hCE1 [5]; Endpoint mode 24 hours) was 0.03 ng, the “LOD for hCE1” value (hCE1 [5]; [7]) was 3.9 ng and the “LOQ for hCE1” value (hCE1 [5]; [7]) was 16 ng. For the same molecule, the “Limit of quantification for hCE1, fold higher than CMNA” value (hCE1 [5]; kinetic mode, short time (<30 minutes)) was 4 fold, the “Background hydrolysis, fold lower than CMNA” value ([6]; phosphate buffer) was 200 fold and the “Rate of background hydrolysis” value ([6]; phosphate buffer 100 mM, pH 8, 0.1 mg/mL BSA) was 0.1 pmol/min. For the same molecule, the “Hydrolysis Specific Activity” value (Lung S9) was 0.20 ± 0.02 pmol/min/µg.
